Source: ChEMBL document CHEMBL2086268, “Synthesis, radiolabeling and initial in vivo evaluation of [(11)C]KSM-01 for imaging PPAR-α receptors” (Bioorg Med Chem Lett, 2012)

Tests used:
Details in all cases: in vivo, 1 h; call rule not given here
Mus musculus = assay: Drug uptake in MHC-PPARalpha overexpressing transgenic mouse at 170 uCi, iv after 60 mins by microPET imaging analysis relative to wild type control; format: ADME, organism-based
Summary of the method: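 Transgenic mice overexpressing PPAR-α in heart (ventricular PPAR-α protein about 15-fold above wild-type) and wild-type littermate controls. Dynamic microPET imaging over 0–60 min after intravenous injection of the carbon-11-labelled radiotracer. Radiochemical purity >98%. Cardiac accumulation was quantified as standard uptake values (SUV) and compared with wild-type animals.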

Liver [1] = assay: Drug uptake in liver of MHC-PPARalpha overexpressing transgenic mouse at 170 uCi, iv after 60 mins by microPET imaging analysis; format: ADME, organism-based
Summary of the method: (§1)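 Dynamic microPET scan over 0–60 min after intravenous injection of the 11C-labelled tracer. Transgenic mice had cardiac-ventricle PPAR-α protein about 15-fold above wild-type littermates. Data were analysed as standard uptake values (SUV).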

Heart = assay: Drug uptake in heart of MHC-PPARalpha overexpressing transgenic mouse at 170 uCi, iv after 60 mins by microPET imaging analysis; format: ADME, organism-based; summary of the method: as §1
[2] = Drug uptake in cardiac tissue of MHC-PPARalpha overexpressing transgenic mouse at 170 uCi, iv after 60 mins by post-PET gamma counting analysis; format: ADME, organism-based, Heart
Summary of the method: (§2)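 Biodistribution done after PET: tissues were collected after the 0–60 min dynamic scan following intravenous injection of the 11C-labelled tracer. Transgenic mice with about 15-fold ventricular PPAR-α overexpression were used alongside wild-type littermate controls. Uptake was expressed as %ID/g.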

[3] = Drug uptake in wild type mouse cardiac tissue at 170 uCi, iv after 60 mins by post-PET gamma counting analysis; format: ADME, organism-based, Heart; summary of the method: as §2
Blood [4] = assay: Drug uptake in blood of MHC-PPARalpha overexpressing transgenic mouse at 170 uCi, iv after 60 mins by post-PET gamma counting analysis; format: ADME, organism-based; summary of the method: as §2
Blood [5] = assay: Drug uptake in wild type mouse blood at 170 uCi, iv after 60 mins by post-PET gamma counting analysis; format: ADME, organism-based; summary of the method: as §2
Lung [6] = assay: Drug uptake in lungs of MHC-PPARalpha overexpressing transgenic mouse at 170 uCi, iv after 60 mins by post-PET gamma counting analysis; format: ADME, organism-based; summary of the method: as §2
Lung [7] = assay: Drug uptake in wild type mouse lungs at 170 uCi, iv after 60 mins by post-PET gamma counting analysis; format: ADME, organism-based; summary of the method: as §2
Liver [8] = assay: Drug uptake in liver of MHC-PPARalpha overexpressing transgenic mouse at 170 uCi, iv after 60 mins by post-PET gamma counting analysis; format: ADME, organism-based; summary of the method: as §2
Liver [9] = assay: Drug uptake in wild type mouse liver at 170 uCi, iv after 60 mins by post-PET gamma counting analysis; format: ADME, organism-based; summary of the method: as §2
Spleen [10] = assay: Drug uptake in spleen of MHC-PPARalpha overexpressing transgenic mouse at 170 uCi, iv after 60 mins by post-PET gamma counting analysis; format: ADME, organism-based; summary of the method: as §2
Spleen [11] = assay: Drug uptake in wild type mouse spleen at 170 uCi, iv after 60 mins by post-PET gamma counting analysis; format: ADME, organism-based; summary of the method: as §2
Kidney [12] = assay: Drug uptake in kidney of MHC-PPARalpha overexpressing transgenic mouse at 170 uCi, iv after 60 mins by post-PET gamma counting analysis; format: ADME, organism-based; summary of the method: as §2
Kidney [13] = assay: Drug uptake in wild type mouse kidney at 170 uCi, iv after 60 mins by post-PET gamma counting analysis; format: ADME, organism-based; summary of the method: as §2
Muscle tissue [14] = assay: Drug uptake in muscle of MHC-PPARalpha overexpressing transgenic mouse at 170 uCi, iv after 60 mins by post-PET gamma counting analysis; format: ADME, organism-based; summary of the method: as §2
Muscle tissue [15] = assay: Drug uptake in wild type mouse muscle at 170 uCi, iv after 60 mins by post-PET gamma counting analysis; format: ADME, organism-based; summary of the method: as §2

In the case of CC(C)(Sc1ccc(CCN(CCCCC2CCCCC2)C(=O)Nc2ccc(O[11CH3])cc2)cc1)C(=O)O, the “fold change (FC)” value (Mus musculus) is reported as 2, the Drug uptake (Liver [1]) is reported as “Active” and the Drug uptake (Heart) is reported as “Active”. It also gave a Drug uptake [2] of 1.09 % ID/g, a Drug uptake [3] of 0.479 % ID/g and a Drug uptake (Blood [4]) of 0.42 % ID/g. It also gave a Drug uptake (Blood [5]) of 0.42 % ID/g, a Drug uptake (Lung [6]) of 2.65 % ID/g and a Drug uptake (Lung [7]) of 2.11 % ID/g. The Drug uptake (Liver [8]) was 55.3 % ID/g, the Drug uptake (Liver [9]) was 60.69 % ID/g and the Drug uptake (Spleen [10]) was 1.33 % ID/g. It also gave a Drug uptake (Spleen [11]) of 1.55 % ID/g, a Drug uptake (Kidney [12]) of 2.58 % ID/g and a Drug uptake (Kidney [13]) of 2.01 % ID/g. It also gave a Drug uptake (Muscle tissue [14]) of 0.36 % ID/g and a Drug uptake (Muscle tissue [15]) of 0.35 % ID/g.
